From ChEMBL document CHEMBL3593221, “Design, synthesis and preliminary biological evaluation of indoline-2,3-dione derivatives as novel HDAC inhibitors” (Bioorg Med Chem, 2015)

Legend:
[1] = molecular target: Histone deacetylase (HDAC1 and HDAC2) (Homo sapiens, UniProt Q13547+Q92769); test: Inhibition of HDAC1/2 in human HeLa cell nuclear extract using Boc-Lys (acetyl)-AMC as substrate preincubated for 30 mins before substrate addition measured after 20 mins by UV-vis spectrophotometer analysis; type: cell-based
[2] = system: MCF7; test: Antiproliferative activity against human MCF7 cells after 48 hrs by MTT assay; type: functional, cell-based; conditions: MCF7, 48 h
[3] = system: HEL; test: Antiproliferative activity against human HEL cells after 48 hrs by MTT assay; type: functional, cell-based
[4] = Antiproliferative activity against human ES2 cells after 48 hrs by MTT assay; type: functional, cell-based; conditions: ES-2, 48 h
[5] = system: MDA-MB-231; test: Antiproliferative activity against human MDA-MB-231 cells after 48 hrs by MTT assay; type: functional, cell-based; conditions: MDA-MB-231, 48 h
[6] = Antiproliferative activity against human 3AO cells after 48 hrs by MTT assay; type: functional, cell-based
[7] = system: HCT-116; test: Antiproliferative activity against human HCT116 cells after 48 hrs by MTT assay; type: functional, cell-based; conditions: HCT-116, 48 h
[8] = system: HeLa; test: Antiproliferative activity against human HeLa cells after 48 hrs by MTT assay; type: functional, cell-based
[9] = system: K562; test: Antiproliferative activity against human K562 cells after 48 hrs by MTT assay; type: functional, cell-based; conditions: K562, 48 h
[10] = Antiproliferative activity against human H7402 cells after 48 hrs by MTT assay; type: functional, cell-based; conditions: H7402, 48 h
Outline: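 Cells kept in RPMI1640 with 10% FBS at 37 °C, 5% CO2. Seeded 5000 per well and allowed at least 4 h to settle, then exposed to a range of compound concentrations for 48 h. 1% MTT solution added for 4 h, formazan dissolved in DMSO over 15 min, OD read at 570 nm. Values are the mean of three experiments.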

[11] = system: PC-3; test: Antiproliferative activity against human PC3 cells after 48 hrs by MTT assay; type: functional, cell-based; conditions: PC-3, 48 h
[12] = Antiproliferative activity against human KG1 cells after 48 hrs by MTT assay; type: functional, cell-based; conditions: KG-1, 48 h
[13] = system: U-937; test: Antiproliferative activity against human U937 cells after 48 hrs by MTT assay; type: functional, cell-based; conditions: U-937, 48 h
[14] = molecular target: T1, Protein deacetylase HDAC6 (Homo sapiens, UniProt Q9UBN7); test: Inhibition of HDAC6 (unknown origin) using Boc-Lys (acetyl)-AMC as substrate preincubated for 30 mins before substrate addition measured after 20 mins by UV-vis spectrophotometer analysis
T1 sequence (Q9UBN7 whole entry): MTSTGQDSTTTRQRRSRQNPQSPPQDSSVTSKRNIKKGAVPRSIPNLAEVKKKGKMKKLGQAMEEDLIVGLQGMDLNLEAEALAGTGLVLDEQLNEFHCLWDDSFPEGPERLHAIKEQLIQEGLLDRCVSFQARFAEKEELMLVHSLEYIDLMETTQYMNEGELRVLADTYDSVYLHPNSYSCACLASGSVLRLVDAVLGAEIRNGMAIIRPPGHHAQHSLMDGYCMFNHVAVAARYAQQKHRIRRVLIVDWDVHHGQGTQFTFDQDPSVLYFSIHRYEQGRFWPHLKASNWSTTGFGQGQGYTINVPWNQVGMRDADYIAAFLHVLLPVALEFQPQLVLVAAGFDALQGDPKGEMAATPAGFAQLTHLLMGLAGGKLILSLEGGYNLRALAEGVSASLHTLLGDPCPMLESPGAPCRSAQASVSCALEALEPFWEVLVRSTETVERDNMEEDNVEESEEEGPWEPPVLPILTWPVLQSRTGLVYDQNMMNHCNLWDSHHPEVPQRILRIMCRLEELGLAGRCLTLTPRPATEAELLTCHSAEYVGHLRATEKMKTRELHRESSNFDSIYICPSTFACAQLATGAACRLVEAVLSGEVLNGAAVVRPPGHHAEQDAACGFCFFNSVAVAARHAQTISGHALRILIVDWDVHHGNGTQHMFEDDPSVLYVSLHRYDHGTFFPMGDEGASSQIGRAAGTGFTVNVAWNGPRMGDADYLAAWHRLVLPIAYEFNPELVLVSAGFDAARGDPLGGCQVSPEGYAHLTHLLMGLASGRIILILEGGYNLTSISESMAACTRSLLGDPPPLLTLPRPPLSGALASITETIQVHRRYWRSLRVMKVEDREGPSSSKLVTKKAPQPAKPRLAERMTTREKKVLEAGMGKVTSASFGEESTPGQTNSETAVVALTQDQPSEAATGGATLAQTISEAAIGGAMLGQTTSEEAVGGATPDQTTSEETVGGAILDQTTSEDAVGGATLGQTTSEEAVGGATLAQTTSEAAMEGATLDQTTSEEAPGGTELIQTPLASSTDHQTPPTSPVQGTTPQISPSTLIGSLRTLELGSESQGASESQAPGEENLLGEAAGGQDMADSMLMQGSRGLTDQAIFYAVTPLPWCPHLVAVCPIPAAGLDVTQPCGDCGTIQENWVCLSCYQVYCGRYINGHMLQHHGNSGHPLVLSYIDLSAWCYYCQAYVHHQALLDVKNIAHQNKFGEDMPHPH

[15] = Antitumor activity against human H7402 cells xenografted in mouse assessed as tumor increment ratio at 60 mg/kg/day, po for 16 days relative to control; type: functional
Outline: (§1)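 Male athymic nude mice, 4-6 weeks old, inoculated subcutaneously in the right axilla with 6.88×10^7 H7402 cells. After 8 days, at about 140 mm³ mean tumor volume, mice were randomized to groups of seven. Daily gavage for 16 days; controls received an equal volume of PBS. Tumors were measured by caliper every three days, V=ab²/2. T/C% = treated RTV/control RTV, where RTV = Vt/V0. Two-tailed t test.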

[16] = system: Mus musculus; test: Toxicity in human H7402 cells xenografted mouse assessed as change in toxic effect at 60 mg/kg/day, po for 16 days; type: organism-based; conditions: in vivo, 384 h
Outline: (§2)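 H7402 subcutaneous xenograft in male athymic nude mice, seven per group, started once tumors reached about 140 mm³. Compound given daily by gavage for 16 days; controls received an equal volume of PBS. Body weight recorded every three days, and toxicity monitored during treatment.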

[17] = molecular target: Histone deacetylase 3 (Homo sapiens, UniProt O15379); test: Inhibition of HDAC3 (unknown origin) using Boc-Lys (acetyl)-AMC as substrate preincubated for 30 mins before substrate addition measured after 20 mins by UV-vis spectrophotometer analysis
[18] = system: Mus musculus; test: Toxicity in human H7402 cells xenografted mouse assessed as change in body weight at 60 mg/kg/day, po for 16 days; type: organism-based; conditions: in vivo, 384 h; outline: as §2
[19] = molecular target: Histone deacetylase 1 (Homo sapiens, UniProt Q13547); test: Inhibition of HDAC1 (unknown origin) using Boc-Lys (acetyl)-AMC as substrate preincubated for 30 mins before substrate addition measured after 20 mins by UV-vis spectrophotometer analysis
[20] = system: Mus musculus; test: Toxicity in human H7402 cells xenografted mouse assessed as change in body weight at 100 mg/kg/day, po for 16 days; type: organism-based; conditions: in vivo, 384 h; outline: as §2
[21] = system: Mus musculus; test: Toxicity in human H7402 cells xenografted mouse assessed as change in toxic effect at 100 mg/kg/day, po for 16 days; type: organism-based; conditions: in vivo, 384 h; outline: as §2
[22] = Antitumor activity against human H7402 cells xenografted in mouse assessed as tumor increment ratio at 100 mg/kg/day, po for 16 days relative to control; type: functional; outline: as §1

Chain of Histone deacetylase 1 (Q13547 whole entry): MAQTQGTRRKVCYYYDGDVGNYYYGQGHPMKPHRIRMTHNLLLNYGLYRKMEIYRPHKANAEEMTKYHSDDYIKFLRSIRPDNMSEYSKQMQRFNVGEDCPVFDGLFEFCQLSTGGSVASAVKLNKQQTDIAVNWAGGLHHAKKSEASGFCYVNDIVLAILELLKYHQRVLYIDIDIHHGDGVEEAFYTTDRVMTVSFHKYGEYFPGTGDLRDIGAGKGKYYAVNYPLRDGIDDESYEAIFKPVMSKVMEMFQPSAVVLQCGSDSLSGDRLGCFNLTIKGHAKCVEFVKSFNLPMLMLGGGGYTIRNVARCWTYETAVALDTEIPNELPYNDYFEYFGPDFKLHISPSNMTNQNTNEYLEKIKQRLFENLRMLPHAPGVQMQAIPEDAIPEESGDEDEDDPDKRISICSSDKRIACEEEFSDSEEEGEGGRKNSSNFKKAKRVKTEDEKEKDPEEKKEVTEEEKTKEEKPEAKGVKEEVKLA
Chain of Histone deacetylase 3 (O15379 whole entry): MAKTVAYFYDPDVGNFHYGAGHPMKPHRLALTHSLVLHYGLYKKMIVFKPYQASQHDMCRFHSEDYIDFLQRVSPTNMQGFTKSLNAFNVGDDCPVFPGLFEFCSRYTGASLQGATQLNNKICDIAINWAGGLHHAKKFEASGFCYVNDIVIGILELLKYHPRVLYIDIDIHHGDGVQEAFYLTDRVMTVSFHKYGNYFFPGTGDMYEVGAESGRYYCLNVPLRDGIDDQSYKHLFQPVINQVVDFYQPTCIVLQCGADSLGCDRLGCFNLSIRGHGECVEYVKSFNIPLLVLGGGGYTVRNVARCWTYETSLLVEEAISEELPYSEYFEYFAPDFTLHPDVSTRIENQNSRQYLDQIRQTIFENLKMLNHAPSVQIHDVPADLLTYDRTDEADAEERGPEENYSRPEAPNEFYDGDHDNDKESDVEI

Structure (SMILES) | IC50 [1] [µM] | IC50 [2] [µM] | IC50 [3] [nM] | IC50 [4] [µM] | IC50 [5] [µM] | IC50 [6] [µM] | IC50 [7] [µM] | IC50 [8] [µM] | IC50 [9] [nM] | IC50 [10] [µM] | IC50 [11] [µM] | IC50 [12] [µM] | IC50 [13] [nM] | also measured
O=C(CNC(=O)CN1C(=O)C2(OCCO2)c2cc(Br)ccc21)NO | > 50 |  |  |  |  |  |  |  |  |  |  |  |  | 
O=C(CCCNC(=O)CN1C(=O)C2(OCCO2)c2cc(Br)ccc21)NO | 0.92 |  |  |  |  |  |  |  |  |  |  |  |  | 
O=C(CCCCCNC(=O)CN1C(=O)C2(OCCO2)c2cc(Br)ccc21)NO | 0.67 |  |  |  |  |  |  |  |  |  |  |  |  | 
O=C(/C=C/c1ccc(NC(=O)CN2C(=O)C3(OCCO3)c3cc(Br)ccc32)cc1)NO | 0.22 |  |  |  |  |  |  |  |  |  |  |  |  | 
O=C(CN1C(=O)C2(OCCO2)c2cc(F)ccc21)Nc1ccc(C(=O)NO)cc1 | 0.19 |  |  |  |  |  |  |  |  |  |  |  |  | 
O=C(CN1C(=O)C2(OCCO2)c2cc(Cl)ccc21)Nc1ccc(C(=O)NO)cc1 | 0.37 |  |  |  |  |  |  |  |  |  |  |  |  | 
O=C(CN1C(=O)C2(OCCO2)c2cc(Br)ccc21)Nc1ccc(C(=O)NO)cc1 | 0.12 |  |  |  |  |  |  |  |  |  |  |  |  | 
O=C(CN1C(=O)C2(OCCO2)c2ccccc21)Nc1ccc(C(=O)NO)cc1 | 0.31 |  |  |  |  |  |  |  |  |  |  |  |  | 
Cc1ccc2c(c1)C1(OCCO1)C(=O)N2CC(=O)Nc1ccc(C(=O)NO)cc1 | 0.28 |  |  |  |  |  |  |  |  |  |  |  |  | 
O=C(CN1C(=O)C2(OCCO2)c2cc([N+](=O)[O-])ccc21)Nc1ccc(C(=O)NO)cc1 | > 50 |  |  |  |  |  |  |  |  |  |  |  |  | 
O=C(CN1C(=O)C2(OCCCO2)c2cc(Cl)ccc21)Nc1ccc(C(=O)NO)cc1 | 0.0344 | 28.4 | 1250 | 10.1 | 57.1 | 12.3 | 41.9 | 11.3 | 5320 | 4.64 | 21.9 | 9.19 | 2090 | 
O=C(CN1C(=O)C2(OCCCCO2)c2cc(Cl)ccc21)Nc1ccc(C(=O)NO)cc1 | 0.0373 | 25 | 1290 | 25.3 | 36.4 | 23.6 | 42.4 | 36.1 | 7230 | 5.34 | 11.6 | 10.1 | 1490 | 
O=C(CN1C(=O)C2(OCCCO2)c2cc(Br)ccc21)Nc1ccc(C(=O)NO)cc1 | 0.013 | 8.58 | 560 | 16.1 | 44.7 | 18.3 | 60.1 | 12.1 | 1940 | 1.37 | 11 | 5.4 | 400 | 
O=C(CN1C(=O)C2(OCCCCO2)c2cc(Br)ccc21)Nc1ccc(C(=O)NO)cc1 | 0.0216 | 6.13 | 640 | 3.6 | 24.1 | 27.2 | 80.2 | > 50 | 3910 | 0.75 | 17.7 | 5.49 | 660 | 
O=C(CCN1C(=O)C2(OCCCO2)c2cc(Br)ccc21)Nc1ccc(C(=O)NO)cc1 | 0.01013 | 52.6 | 330 | 2.8 | 101 | 3.25 | 1.26 | 2.79 | 180 | 5.33 | 1.91 | 0.32 | 140 | IC50 [14]: 126 nM; T/C [15]: 62.5%; Activity [16]: Non-toxic; IC50 [17]: 25 nM; Activity [18]: Non-toxic; IC50 [19]: 201 nM
O=C(CCCN1C(=O)C2(OCCCO2)c2cc(Br)ccc21)Nc1ccc(C(=O)NO)cc1 | 0.0194 | 13.7 | 340 | 6.02 | 126 | 21.4 | 1.1 | 22.2 | 390 | 0.58 | 7.93 | 0.42 | 220 | 
COC(=O)c1ccc(NC(=O)CN2C(=O)C3(OCCCO3)c3cc(Br)ccc32)cc1 | > 50 |  |  |  |  |  |  |  |  |  |  |  |  | 
O=C(CN1C(=O)C2(OCCCO2)c2cc(Br)ccc21)Nc1ccc(C(=O)O)cc1 | > 50 |  |  |  |  |  |  |  |  |  |  |  |  | 
Nc1ccccc1NC(=O)c1ccc(NC(=O)CN2C(=O)C3(OCCCO3)c3cc(Br)ccc32)cc1 | 0.31 | 5.23 |  | 6.49 | 82.7 | 9.71 | 0.64 | 26.6 | 440 | 1.95 | 4.43 | 5.92 | 1080 | 
O=C(CCCCCCC(=O)Nc1ccccc1)NO [VORINOSTAT] |  |  |  |  |  |  |  |  |  | 10.1 |  |  |  | Activity [20]: Non-toxic; Activity [21]: Non-toxic; T/C [22]: 75.53%
